This note sets out measurements from ChEMBL document CHEMBL3244051, “15,15-Ketals of natural prostaglandins and prostaglandin analogues. Synthesis and biological activities” (1978).

Active and inactive are the calls of the source. No cut-off for these calls is given here.

Assay [1] in a line: […] activity in rat uterus assessed as uterine contraction relative to PGF2alpha. Format: functional. In a few lines: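 Isolated rat uterine horns held in salt solution matching extracellular fluid; contractions recorded isotonically as length change. One horn of each animal received test agent, the other the reference, in separate organ baths; n = 4 paired comparisons. Contraction height (mm) analysed by analysis of variance.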

Assay [2] has as its system Rattus norvegicus. Briefly: Abortifacient activity in sc dosed early pregnant Wistar rat assessed as decrease in serum progesterone level administered in benzyl benzoate and castor oil on day 4 to day 7 of gestation measured on day 3, 5, 7 and 9 of gestation by RIA relative to PGF2alpha. Format: functional. A digest of the protocol:
(§1)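 Female Wistar rats mated at proestrus; sperm in vaginal smear next day defines day 1 of gestation. Dosed sc in 0.2 mL oil (benzyl benzoate:castor oil 1:3) on days 4–7; 4 rats/group. Orbital plexus blood taken days 3, 5, 7, 9 for serum progesterone by RIA; rats killed day 9, uteri inspected for abortion.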

Assay [3] relates to Rattus norvegicus. Put plainly: Abortifacient activity in sc dosed early pregnant Wistar rat assessed as decrease in serum progesterone level measured per animal administered in benzyl benzoate and castor oil on day 4 to day 7 of gestation measured on day 3, 5, 7 and 9 of gestation by RIA. Format: functional. A digest of the protocol: as §1
The test system of the next assay is Ileum. Briefly: Contraction of guinea pig ileum relative to PGF2alpha. Format: functional, Cavia porcellus.

`CCCCCC1(CC[C@@H]2[C@@H](C/C=C\CCCC(=O)OC)[C@@H](O)C[C@H]2O)OCCO1`: the “fold change (FC)” value in assay [1] was 1; in the assay with Rattus norvegicus [2], under 0.3.
For `CCCCC[C@H](O)/C=C/[C@@H]1[C@@H](C/C=C\CCCC(=O)O)[C@@H](O)C[C@H]1O` [DINOPROST], the Activity in the assay on Rattus norvegicus [3] was 0.3 mg/day.
With `COC(=O)CCC/C=C\C[C@@H]1[C@@H](/C=C/C2(COc3cccc(C(F)(F)F)c3)OCCO2)[C@H](O)C[C@@H]1O`, the “fold change (FC)” value in assay [1] is on record as over 10; in the assay on Ileum, under 0.1; in the assay with Rattus norvegicus [2] it was 10.
`COC(=O)CCC/C=C\C[C@@H]1[C@@H](/C=C/C2(COc3ccc(F)cc3)OCCO2)[C@H](O)C[C@@H]1O`: the “fold change (FC)” value (in assay [1]; in the assay with Rattus norvegicus [2]) was 10 in each case.
For `O=C(O)CCC/C=C\C[C@@H]1[C@@H](/C=C/C2(COc3ccccc3)OCCO2)[C@H](O)C[C@@H]1O` [ETIPROSTON], the “fold change (FC)” value is listed as 10 in assay [1], 0.1 in the assay with Ileum and 10 in the assay with Rattus norvegicus [2].
As to `O=C(O)CCC/C=C\C[C@@H]1[C@@H](/C=C/C2(COc3ccccc3)OCCO2)[C@H](O)C[C@@H]1O`, in the assay on Rattus norvegicus [2], the outcome was Active.
Regarding `CCCCCC1(/C=C/[C@@H]2[C@@H](C/C=C\CCCC(=O)OC)[C@@H](O)C[C@H]2O)OCCO1`, the “fold change (FC)” value in assay [1] came out at 5; in the assay on Ileum, 0.1; with Rattus norvegicus [2] it was 1.
Turning to `CCCCOC(=O)CCC/C=C\C[C@@H]1[C@@H](/C=C/C2(COc3ccccc3)OCCO2)[C@H](O)C[C@@H]1O`, the “fold change (FC)” value worked out at 10 in assay [1] and 30 in the assay on Rattus norvegicus [2].
In the same order, the values of `CCCCCC1(/C=C/[C@@H]2[C@@H](C/C=C\CCCC(=O)O)[C@@H](O)C[C@H]2O)OCCO1` are 5 and 1.
Turning to `COC(=O)CCC/C=C\C[C@@H]1[C@@H](/C=C/C2(c3ccc(Cl)cc3)OCCO2)[C@H](O)C[C@@H]1O`, the “fold change (FC)” value (in assay [1]; with Rattus norvegicus [2]) was 10 throughout.
On to `COC(=O)CCC/C=C\C[C@@H]1[C@@H](/C=C/C2(CCc3ccccc3)OCCO2)[C@H](O)C[C@@H]1O`, for which the “fold change (FC)” value in assay [1] is reported as over 10; in the assay on Rattus norvegicus [2] it was 30.
Regarding `CCCCCC(/C=C/[C@@H]1[C@@H](C/C=C\CCCC(=O)OC)[C@@H](O)C[C@H]1O)(OC)OC`, the “fold change (FC)” value is reported as 0.1 in assay [1], under 0.1 in the assay on Ileum and under 0.1 in the assay with Rattus norvegicus [2].
With `CCCCCC1(/C=C/[C@@H]2[C@@H](C/C=C\CCCC(=O)OC)[C@@H](O)C[C@H]2O)OCC(C)(C)CO1`, the “fold change (FC)” value is under 0.1 in assay [1] and under 0.3 in the assay on Rattus norvegicus [2].
With `CCCCCC1(/C=C/[C@@H]2[C@@H](C/C=C\CCCC(=O)OC)[C@@H](O)C[C@H]2O)OCCCO1`, the “fold change (FC)” value in assay [1] is under 0.1; in the assay on Rattus norvegicus [2], under 0.3.
Regarding `NC(CO)(CO)CO.O=C(O)CCC/C=C\C[C@@H]1[C@@H](/C=C/C2(COc3ccccc3)OCCO2)[C@H](O)C[C@@H]1O`, in assay [1], the “fold change (FC)” value is reported as over 10.
Take `COC(=O)CCC/C=C\C[C@@H]1[C@@H](CCC2(COc3ccccc3)OCCO2)[C@H](O)C[C@@H]1O`: the “fold change (FC)” value in assay [1] is on record as over 10; in the assay on Rattus norvegicus [2], 10.
Take `COC(=O)CCC/C=C\C[C@@H]1[C@@H](/C=C/C2(COc3ccccc3)OCCO2)[C@H](O)C[C@@H]1O`: the entries for the “fold change (FC)” value (in assay [1]; with Ileum; in the assay on Rattus norvegicus [2]) were over 10, under 0.1 and 100, respectively.
